Experimental data as given in ChEMBL document CHEMBL3751676, “Combating P-glycoprotein-mediated multidrug resistance with 10-O-phenyl dihydroartemisinin ethers in MCF-7 cells” (Eur J Med Chem, 2016).

Assays:
NCI/ADR-RES = experiment: Selectivity index, ratio of GI50 for human MCF7 cells to GI50 for human MCF7/ADR cells; format: functional
[1] = Antiproliferative activity against human MCF7/ADR cells after 96 hrs by MTT assay; format: functional; details: NCI/ADR-RES
Procedure, shortened: (§1)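 MTT: cells seeded at 1.5-4.0 × 10^4 cells/mL and incubated overnight at 37 C, then exposed to 5-9 concentrations (DMSO stocks diluted in growth medium; final DMSO ≤0.5%) for 96 h. MTT added at 0.5 mg/mL for a further 4 h at 37 C and the formazan dissolved. Inhibition calculated relative to control; GI50 estimated by curve fitting; 3-5 repeats, mean ± SD.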

MCF7 = experiment: Antiproliferative activity against human MCF7 cells after 96 hrs by MTT assay; format: functional; details: MCF7, 96 h; procedure, shortened: as §1
[2] = Permeability across basolateral to apical side in MDCK cells after 90 mins by LC-MS/MS analysis; format: ADME, cell-based, Canis lupus familiaris; details: dog
Procedure, shortened: (§2)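 Wild-type MDCK cells on Transwell filters. Transport was run in HBSS pH 7.4 at 37 °C in A-B and B-A directions, and plates were separated after 90 min incubation. Efflux ratio is Papp(B-A)/Papp(A-B). Papp is reported as "<" when receiver concentrations were below the quantitation limit.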

[3] = Permeability across apical to basolateral side in MDCK cells after 90 mins by LC-MS/MS analysis; format: ADME, cell-based, Canis lupus familiaris; details: dog; procedure, shortened: as §2
MDR1 (ABCB1) [4] = target: T1, MDR1 (ABCB1) (Homo sapiens, UniProt P08183); experiment: Activity at MDR1 (unknown origin) expressed in MDCK cells assessed as permeability across basolateral to apical after 90 mins by LC-MS/MS analysis; format: ADME, cell-based
T1 sequence (P08183 whole entry): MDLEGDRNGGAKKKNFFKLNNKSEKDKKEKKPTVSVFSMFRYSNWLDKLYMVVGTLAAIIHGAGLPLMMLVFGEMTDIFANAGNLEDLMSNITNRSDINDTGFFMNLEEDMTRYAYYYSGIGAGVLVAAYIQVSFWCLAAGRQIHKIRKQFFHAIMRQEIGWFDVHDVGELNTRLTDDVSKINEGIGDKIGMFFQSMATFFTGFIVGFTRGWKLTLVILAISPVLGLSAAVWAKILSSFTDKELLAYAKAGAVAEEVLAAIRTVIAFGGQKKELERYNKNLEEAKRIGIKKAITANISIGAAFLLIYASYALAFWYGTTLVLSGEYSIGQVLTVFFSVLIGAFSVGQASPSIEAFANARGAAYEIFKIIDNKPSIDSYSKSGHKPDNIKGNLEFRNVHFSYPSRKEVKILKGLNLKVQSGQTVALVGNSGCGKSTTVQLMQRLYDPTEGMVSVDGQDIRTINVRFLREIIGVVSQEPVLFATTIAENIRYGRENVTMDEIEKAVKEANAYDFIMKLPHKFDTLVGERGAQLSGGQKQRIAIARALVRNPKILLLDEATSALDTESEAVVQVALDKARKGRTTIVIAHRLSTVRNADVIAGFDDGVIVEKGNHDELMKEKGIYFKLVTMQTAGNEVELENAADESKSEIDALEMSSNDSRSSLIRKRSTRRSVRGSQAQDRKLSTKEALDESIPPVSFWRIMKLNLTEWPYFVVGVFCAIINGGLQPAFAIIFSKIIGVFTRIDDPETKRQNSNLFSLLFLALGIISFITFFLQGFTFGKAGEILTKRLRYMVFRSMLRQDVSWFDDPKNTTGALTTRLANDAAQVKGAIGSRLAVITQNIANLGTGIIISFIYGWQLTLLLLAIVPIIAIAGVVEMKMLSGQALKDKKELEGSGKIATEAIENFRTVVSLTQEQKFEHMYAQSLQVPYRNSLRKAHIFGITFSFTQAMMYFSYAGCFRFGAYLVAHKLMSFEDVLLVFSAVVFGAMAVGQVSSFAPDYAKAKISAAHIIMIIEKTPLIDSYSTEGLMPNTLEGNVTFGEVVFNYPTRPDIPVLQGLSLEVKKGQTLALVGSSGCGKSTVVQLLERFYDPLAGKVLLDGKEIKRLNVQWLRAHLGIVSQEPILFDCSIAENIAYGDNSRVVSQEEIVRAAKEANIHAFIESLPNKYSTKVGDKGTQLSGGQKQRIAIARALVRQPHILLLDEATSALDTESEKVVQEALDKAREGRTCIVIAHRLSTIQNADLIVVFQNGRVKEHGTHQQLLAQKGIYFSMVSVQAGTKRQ

MDR1 (ABCB1) [5] = target: T1, MDR1 (ABCB1); experiment: Activity at MDR1 (unknown origin) expressed in MDCK cells assessed as permeability across apical to basolateral after 90 mins by LC-MS/MS analysis; format: ADME, cell-based
[6] = Efflux ratio of permeability across basolateral to apical side over apical to basolateral side in MDCK cells; format: ADME, cell-based, Canis lupus familiaris; details: dog; procedure, shortened: as §2
MDR1 (ABCB1) [7] = target: T1, MDR1 (ABCB1); experiment: Activity at MDR1 (unknown origin) expressed in MDCK cells assessed as efflux ratio of permeability across basolateral to apical side over apical to basolateral side; format: ADME, cell-based

| SMILES | RatioGI50 (NCI/ADR-RES) | GI50 [1] [nM] | GI50 (MCF7) [nM] | Papp B→A at 1.5 h [2] [×10⁻⁶ cm/s] | Papp A→B at 1.5 h [3] [×10⁻⁶ cm/s] | Papp B→A at 1.5 h (MDR1 (ABCB1) [4]) [×10⁻⁶ cm/s] | Papp A→B at 1.5 h (MDR1 (ABCB1) [5]) [×10⁻⁶ cm/s] | efflux ratio [6] | efflux ratio (MDR1 (ABCB1) [7]) |
| --- | --- | --- | --- | --- | --- | --- | --- | --- | --- |
| COc1cccc2c1C(=O)c1c(O)c3c(c(O)c1C2=O)C[C@@](O)(C(=O)CO)C[C@@H]3O[C@H]1C[C@H](N)[C@H](O)[C@H](C)O1.Cl [DOXORUBICIN HYDROCHLORIDE] | 0.1 | 520 | 54 |  |  |  |  |  |  |
| C[C@H]1[C@@H](Oc2ccc(CN3CCN(c4ccccn4)CC3)cc2)O[C@@H]2O[C@@]3(C)CC[C@H]4[C@H](C)CC[C@@H]1[C@@]24OO3 | 3.09 | 55 | 170 |  |  |  |  |  |  |
| C[C@H]1[C@@H](Oc2ccc(CN3CCN(c4ccc(F)cc4)CC3)cc2)O[C@@H]2O[C@@]3(C)CC[C@H]4[C@H](C)CC[C@@H]1[C@@]24OO3 | 21.2 | 25 | 530 | < 0.83 | < 1.33 | < 0.85 | < 1.34 |  |  |
| C[C@H]1[C@@H](Oc2ccc(/C=C/C(=O)N3CCN(c4ccc(F)cc4)CC3)cc2)O[C@@H]2O[C@@]3(C)CC[C@H]4[C@H](C)CC[C@@H]1[C@@]24OO3 | 8.57 | 38 | 270 |  |  |  |  |  |  |
| C[C@H]1[C@@H](Oc2ccc(/C=C/C(=O)N3CCN(c4ccccc4)CC3)cc2)O[C@@H]2O[C@@]3(C)CC[C@H]4[C@H](C)CC[C@@H]1[C@@]24OO3 | 2.16 | 51 | 110 |  |  |  |  |  |  |
| C[C@H]1[C@@H](Oc2ccc(C(=O)N3CCN(c4ccccc4)CC3)cc2)O[C@@H]2O[C@@]3(C)CC[C@H]4[C@H](C)CC[C@@H]1[C@@]24OO3 | 1.33 | 75 | 100 |  |  |  |  |  |  |
| C[C@H]1[C@@H](Oc2ccc(CC(=O)N3CCN(c4ccccc4)CC3)cc2)O[C@@H]2O[C@@]3(C)CC[C@H]4[C@H](C)CC[C@@H]1[C@@]24OO3 | 4.78 | 90 | 430 |  |  |  |  |  |  |
| C=C[C@H]1C[N@@]2CC[C@H]1C[C@@H]2[C@@H](O)c1ccnc2ccc(OC)cc12 [QUINIDINE] |  |  |  | 23.4 | 9.98 | 34.1 | 4.37 | 2.34 | 7.81 |
| C[C@H]1[C@@H](Oc2ccc(CN3CCN(c4cccc(C(F)(F)F)c4)CC3)cc2)O[C@@H]2O[C@@]3(C)CC[C@H]4[C@H](C)CC[C@@H]1[C@@]24OO3 | 6.67 | 33 | 220 |  |  |  |  |  |  |
| C[C@H]1[C@@H](O)O[C@@H]2O[C@@]3(C)CC[C@H]4[C@H](C)CC[C@@H]1[C@@]24OO3 [ARTENIMOL] | 10 | 3320 | 33200 | 25.1 | 31.4 | 24.9 | 28 | 0.8 | 0.89 |
